According to ChEMBL document CHEMBL1157678, “alpha-Glucosidase inhibitory antihyperglycemic activity of substituted chromenone derivatives” (Bioorg Med Chem, 2010):
The source made the active and inactive calls. The calls are words filed in the database; no cut-off is given here.

Columns and labels:
[1] = Inhibition of rat intestinal alpha-glucosidase after 5 mins by spectrophotometry
Outline: (§1)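 Enzyme source was the supernatant of sonicated rat intestinal homogenate after centrifugation. Sample (5 mg/mL DMSO stock) in 100 mM phosphate buffer pH 6.8 was preincubated with enzyme for 5 min, then 5 mM p-nitrophenyl-α-D-glucopyranoside added. p-Nitrophenol was read at 405 nm 5 min later, with substrate-free blanks and a DMSO control. Inhibition (%) = (1 − B/A) × 100; IC50 by logarithmic regression.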

[2] = system: Radical scavenging activity; assay: Antioxidant activity assessed as DPPH radical scavenging activity at 25 ug/mL after 30 mins by spectrophotometry; assay type: functional
Outline: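 Test sample in DMSO (1 mg/mL stock) was mixed with 0.1 M Tris–HCl pH 7.4 and 0.5 mM DPPH in absolute ethanol. The mixture was shaken and kept in the dark 30 min, then absorbance read at 517 nm. Scavenging (%) = (1 − B/A) × 100 against a control without sample.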

[3] = species: Rattus norvegicus; assay: Inhibition of rat intestinal alpha-glucosidase at 100 ug/mL after 5 mins by spectrophotometry; outline: as §1
[4] = system: Rattus norvegicus; assay: Antihyperglycemic activity in overnight fasted starch-induced hyperglycemic Wistar rat assessed as decrease in plasma glucose level at 10 mg/kg, po administered 15 mins before starch challenge measured after 30 to 120 mins by glucose oxidase method; assay type: functional, organism-based; parameters: dose 10 mg/kg
Outline: (§2)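 Wistar rats of either sex (195–215 g), housed at 22 °C with a 12 h light/dark cycle, fasted overnight. Test agent suspended in normal saline and given orally by gastric intubation; controls received saline. Soluble starch (2 g/kg in saline) fed 15 min later. Retro-orbital blood was collected into EDTA for plasma glucose at 0–120 min. Plasma glucose AUC by trapezoid formula.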

[5] = species: Rattus norvegicus; assay: Mixed noncompetitive inhibition of rat intestinal alpha-glucosidase at 10.6 uM by Lineweaver-Burke plot analysis
Outline: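 Conditions follow the rat intestinal α-glucosidase/p-NPG assay, but Vmax kinetics were recorded over 10 min at 30 s intervals after a 10 s lag following substrate addition. Substrate was used at various dilutions, with or without preincubation of inhibitor. Data were analysed on a Lineweaver–Burk plot.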

[6] = system: Rattus norvegicus; assay: Antihyperglycemic activity in overnight fasted starch-induced hyperglycemic Wistar rat assessed as decrease in plasma glucose level at 100 mg/kg, po administered 15 mins before starch challenge measured after 30 to 120 mins by glucose oxidase method; assay type: functional, organism-based; parameters: dose 100 mg/kg; outline: as §2

Structure (SMILES) | IC50 [1] | Activity [2] | inhibition [3] | Activity [4] | inhibition [5] | Activity [6]
Cc1c(C#N)c(=O)oc2ccc(-c3ccccc3)cc12 | 52.9 µM | 10.4% | 95.5% | – | – | –
O=C(c1ccccc1)c1cc2cc(-c3ccccc3)ccc2oc1=O | 52.2 µM | 2.45% | 70% | – | – | –
CCOC(=O)c1cc2cc(-c3ccc(C)cc3)ccc2oc1=O | 112 µM | inactive | 65.9% | – | – | –
O=C(c1ccccc1)c1cc2ccccc2oc1=O | – | 30.8% | 44.4% | – | – | –
C[C@H]1O[C@H](O[C@H]2[C@H](O)[C@@H](O)[C@@H](O[C@H]3[C@H](O)[C@@H](O)C(O)O[C@@H]3CO)O[C@@H]2CO)[C@H](O)[C@@H](O)[C@@H]1N[C@H]1C=C(CO)[C@@H](O)[C@H](O)[C@H]1O (some centres undefined) | – | – | – | Active | – | –
O=C(c1ccccc1)c1cc2ccc(O)cc2oc1=O | – | inactive | 53.7% | – | – | –
CC(=O)c1cc2cc(-c3cccnc3)ccc2oc1=O | 58.1 µM | 3.72% | 96.4% | – | – | –
CCOC(=O)c1cc2ccccc2oc1=O | – | 1.82% | 47% | – | – | –
Cc1c(O)ccc2c(CCl)cc(=O)oc12 | 68.7 µM | 28.5% | 72.7% | – | – | –
COc1ccc(-c2ccc3oc(=O)c(C(C)=O)cc3c2)cn1 | 28.2 µM | inactive | 86% | – | Active | Active
CCOC(=O)c1cc2cc(-c3ccccc3)ccc2oc1=O | 186 µM | 4.8% | 77.1% | – | – | –
COc1ccc(-c2ccc3oc(=O)c(C#N)c(C)c3c2)cn1 | 44.5 µM | 35% | 93.1% | – | – | –
Cc1c(Cl)c(=O)oc2cc(O)ccc12 | 128 µM | 20.8% | 77.8% | – | – | –
CCOC(=O)c1cc2ccc(O)cc2oc1=O | 91 µM | inactive | 77.6% | – | – | –
CC(=O)c1cc2cc(-c3ccc(F)cc3)ccc2oc1=O | 53.1 µM | 15.6% | 74.3% | – | – | –
CC(=O)c1cc2cc(-c3cncnc3)ccc2oc1=O | 37.2 µM | inactive | 83.5% | – | – | –
CC(=O)c1cc2cc(-c3ccc(N4CCOCC4)cc3)ccc2oc1=O | 49 µM | 20.5% | 85.1% | – | – | –
O=C(c1ccccc1)c1cc2cc(Br)ccc2oc1=O | – | 2.22% | 18.1% | – | – | –
CC(=O)c1cc2cc(-c3ccc(Cl)cc3)ccc2oc1=O | 96.4 µM | 12.5% | 76.9% | – | – | –
O=c1cc(CCl)c2ccc(O)cc2o1 | 243 µM | 1.32% | 78.3% | – | – | –
CCOC(=O)c1cc2cc(-c3cncnc3)ccc2oc1=O | 40.5 µM | inactive | 80.4% | – | – | –
CC(=O)c1cc2cc(-c3ccccc3)ccc2oc1=O | – | 19.6% | inactive | – | – | –
CC(=O)c1cc2cc(Br)ccc2oc1=O | – | 1.52% | 31.9% | – | – | –
CCOC(=O)c1cc2cc(-c3ccc(OC)nc3)ccc2oc1=O | 105 µM | inactive | 76.9% | – | – | –
CCOC(=O)c1cc2cc(-c3ccc(F)cc3)ccc2oc1=O | 37.6 µM | inactive | 66.7% | – | – | –
CC(=O)c1cc2ccccc2oc1=O | – | 0.83% | 53.2% | – | – | –
CC(=O)c1cc2cc(-c3ccc(C)cc3)ccc2oc1=O | 52.6 µM | inactive | 86.5% | – | – | –
